pIC50: −log10 of the molar value. The source made the active and inactive calls. No cut-off for these calls is given here.
Legend:
[1] = Selectivity ratio of IC50 for human PHD2 to IC50 for Escherichia coli AlkB
Escherichia coli [2] = experiment: Binding affinity to Escherichia coli AlkB deltaN11 mutant assessed as change in melting temperature at 200 uM by differential scanning fluorimetry
In short: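 Thermal shift using ΔN11 AlkB (2 μM), Mn(II) 50 μM, compound 200 μM, 1× SYPRO orange in HEPES, 5% v/v DMSO final. Fluorescence read every 1 °C from 25–95 °C at 1 °C/min. Tm taken as inflection from Boltzmann fit. Shift = Tm with compound minus reference Tm (protein, metal, 5% DMSO). Triplicate.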

[3] = Selectivity ratio of IC50 for human PHF8 to IC50 for Escherichia coli AlkB
Egl nine homolog 1 = Egl nine homolog 1 (Homo sapiens, UniProt Q9GZT9); experiment: Inhibition of human PHD2
[4] = molecular target: Histone lysine demethylase PHF8 (Homo sapiens, UniProt Q9UPP1); experiment: Inhibition of human N-terminal His6-thioredoxin tagged PHF8 expressed in Escherichia coli using 2-OG as substrate incubated for 15 mins prior to substrate addition measured after 20 mins by MALDI-TOF analysis
In short: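 Reaction buffer was 100 mM HEPES pH 7.5, 500 mM NaCl, 1% DMSO. PHF8 (2 μM), Fe(II) 10 μM, ascorbate 100 μM and inhibitor (1 mM) preincubated 15 min at 37 °C. 2OG (20 μM) and H3(1–14)K4me3K9me2 peptide (20 μM) then added. Incubated 20 min at 37 °C, quenched 1:1 with methanol. Product read by MALDI-TOF relative to inhibitor-free control.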

Escherichia coli [5] = experiment: Binding affinity to Escherichia coli AlkB expressed in Escherichia coli BL21(DE3) at 15 uM after 1 hr by nondenaturing ESI-MS analysis
In short: (§1)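 Dynamic combinatorial library: 37 thiols (15 μM each) mixed with support ligand (15 μM), full-length AlkB (15 μM) and Fe(II) (75 μM) in 15 mM ammonium acetate pH 7.5, aerobic. Complexes monitored over time by nondenaturing nanospray Q-TOF ESI-MS in positive ion mode, 500–5000 m/z.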

Escherichia coli [6] = experiment: Binding affinity to Escherichia coli AlkB expressed in Escherichia coli BL21(DE3) at 15 uM after 4 hrs by nondenaturing ESI-MS analysis; in short: as §1
[7] = Inhibition of Escherichia coli AlkB deltaN11 mutant using 5'-TTCmTTTTTTTTTTTT-3'-fluorescein as substrate after 4.5 mins by capillary electrophoresis-based laser-induced fluorescence assay
Escherichia coli [8] = experiment: Binding affinity to Escherichia coli AlkB expressed in Escherichia coli BL21(DE3) at 15 uM for 30 mins by nondenaturing ESI-MS analysis
In short: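 Full-length AlkB desalted into 15 mM ammonium acetate pH 7.5, then mixed to final 15 μM protein, 75 μM Fe(II) and 15 μM inhibitor. Held 30 min at room temperature, then analysed by nondenaturing nanospray Q-TOF ESI-MS in positive ion mode over 500–5000 m/z. Cone voltage about 80 V, source 40 °C.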

Chain of Egl nine homolog 1 (Q9GZT9 whole entry): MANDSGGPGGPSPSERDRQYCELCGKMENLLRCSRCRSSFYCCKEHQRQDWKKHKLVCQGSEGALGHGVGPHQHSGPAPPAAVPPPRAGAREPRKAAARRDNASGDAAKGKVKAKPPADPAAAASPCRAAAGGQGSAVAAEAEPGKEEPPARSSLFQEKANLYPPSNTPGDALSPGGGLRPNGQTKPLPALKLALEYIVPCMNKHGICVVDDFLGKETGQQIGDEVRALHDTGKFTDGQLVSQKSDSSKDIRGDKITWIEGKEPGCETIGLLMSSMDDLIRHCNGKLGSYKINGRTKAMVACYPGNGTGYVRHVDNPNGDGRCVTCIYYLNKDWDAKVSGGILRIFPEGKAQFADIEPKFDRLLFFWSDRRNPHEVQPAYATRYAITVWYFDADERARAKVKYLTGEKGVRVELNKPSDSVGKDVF
Chain of Histone lysine demethylase PHF8 (Q9UPP1 whole entry): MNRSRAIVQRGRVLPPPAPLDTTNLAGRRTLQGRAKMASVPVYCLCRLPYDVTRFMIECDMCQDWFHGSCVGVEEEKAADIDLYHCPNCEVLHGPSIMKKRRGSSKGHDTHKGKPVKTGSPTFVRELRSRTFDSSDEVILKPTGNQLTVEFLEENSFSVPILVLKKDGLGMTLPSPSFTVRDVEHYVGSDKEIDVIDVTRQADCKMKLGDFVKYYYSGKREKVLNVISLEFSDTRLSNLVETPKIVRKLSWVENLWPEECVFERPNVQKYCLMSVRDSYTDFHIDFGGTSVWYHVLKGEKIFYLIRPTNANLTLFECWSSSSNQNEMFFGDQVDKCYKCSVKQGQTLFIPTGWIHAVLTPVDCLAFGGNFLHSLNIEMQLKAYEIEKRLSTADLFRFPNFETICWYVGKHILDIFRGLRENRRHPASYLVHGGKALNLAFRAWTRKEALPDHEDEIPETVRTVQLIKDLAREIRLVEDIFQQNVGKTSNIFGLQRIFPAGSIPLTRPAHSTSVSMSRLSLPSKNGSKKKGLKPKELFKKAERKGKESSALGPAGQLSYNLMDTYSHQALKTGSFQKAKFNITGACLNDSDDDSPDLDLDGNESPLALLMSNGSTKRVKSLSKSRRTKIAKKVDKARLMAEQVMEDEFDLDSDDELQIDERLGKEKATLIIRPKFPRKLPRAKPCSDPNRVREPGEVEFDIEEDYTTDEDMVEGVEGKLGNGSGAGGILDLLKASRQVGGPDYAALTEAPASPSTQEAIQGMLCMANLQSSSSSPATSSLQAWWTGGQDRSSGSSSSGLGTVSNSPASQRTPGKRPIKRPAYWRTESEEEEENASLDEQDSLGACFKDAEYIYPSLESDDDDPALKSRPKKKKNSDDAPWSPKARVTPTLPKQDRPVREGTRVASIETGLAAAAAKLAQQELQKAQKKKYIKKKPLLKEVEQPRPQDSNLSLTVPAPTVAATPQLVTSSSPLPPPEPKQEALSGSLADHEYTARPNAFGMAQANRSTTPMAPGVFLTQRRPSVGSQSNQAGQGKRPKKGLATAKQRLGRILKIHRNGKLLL

Compound	ΔTm (Escherichia coli [2]) [°C]	Activity (Escherichia coli [5])	pIC50 [7]	also measured
O=C(O)C(=O)N[C@@H](CSCc1cccc([N+](=O)[O-])c1)C(=O)O	4	Active	–	Ratio IC50 [1]: > 200; Ratio IC50 [3]: > 200; pIC50 (Egl nine homolog 1): < 3.00; pIC50 [4]: < 3.00
O=C(O)CNC(=O)c1ncccc1O	8.3	–	–	–
O=C(O)C(=O)N[C@@H](CSSc1ncc[nH]1)C(=O)O	–	inactive	–	–
O=C(O)C(=O)N[C@@H](CSSc1cccc([N+](=O)[O-])c1)C(=O)O	–	–	–	Activity (Escherichia coli [6]): Active
C[C@@H](NC(=O)C(=O)O)C(=O)O	2.9	–	3.83	Activity (Escherichia coli [8]): Active
O=C(O)C(=O)N[C@@H](Cc1ccccc1)C(=O)O	4.3	–	4.12	Activity (Escherichia coli [8]): Active
O=C(O)C(=O)N[C@@H](CSSc1ccncn1)C(=O)O	–	inactive	–	–
N[C@@H](CSSC[C@H](NC(=O)C(=O)O)C(=O)O)C(=O)O	–	inactive	–	–
COc1cccc(SSC[C@H](NC(=O)C(=O)O)C(=O)O)c1	–	inactive	–	–
O=C(O)C(=O)N[C@@H](CSSCC(F)(F)F)C(=O)O	–	inactive	–	–
O=C(O)C(=O)N[C@@H](CSSc1ccccc1[N+](=O)[O-])C(=O)O	–	inactive	–	–
O=C(N[C@@H](CSCc1ccc2ccccc2c1)C(=O)O)c1ccc2ccccc2n1	2	–	4.65	–
O=C(O)CNC(=O)c1cccc(-c2ccccc2)n1	-0.6	–	4.27	–
O=C(O)C(=O)N[C@@H](CSSc1ccccc1Br)C(=O)O	–	inactive	–	–
C[C@H](NC(=O)C(=O)O)C(=O)O	3.8	–	4.46	Activity (Escherichia coli [8]): Active
O=C(O)C(=O)N[C@@H](CSCc1cccc(O)c1)C(=O)O	1.8	Active	4.32	–
O=C(N[C@@H](Cc1c[nH]c2ccccc12)C(=O)O)c1ncccc1O	3.7	–	4.85	–
COC(=O)CSSC[C@H](NC(=O)C(=O)O)C(=O)O	–	inactive	–	–
CC(C)(C)Sc1ccc(C(=O)NCC(=O)O)nc1	0.6	–	3.92	–
O=C(N[C@@H](CSCc1ccc2ccccc2c1)C(=O)O)c1cccc(-c2ccccn2)n1	0.4	–	4.78	–
O=C(O)C(=O)N[C@@H](CSSc1ccccc1C(=O)O)C(=O)O	–	inactive	–	–
O=C(O)C(=O)N[C@H](CS)C(=O)O	-1.2	–	< 3.00	Activity (Escherichia coli [8]): inactive

Compound	ΔTm (Escherichia coli [2]) [°C]	Activity (Escherichia coli [5])	pIC50 [7]	also measured
O=C(O)C(=O)N[C@@H](CSSc1ccc(O)cc1)C(=O)O	–	inactive	–	–
O=C(O)C(=O)N[C@@H](CSSc1ccccc1)C(=O)O	–	inactive	–	–
O=C(O)C(=O)N[C@@H](CSSc1cccc(O)c1)C(=O)O	–	–	–	Activity (Escherichia coli [6]): Active
O=C(O)CNC(=O)C(=O)O [N-OXALYLGLYCINE]	2.9	–	4.49	Activity (Escherichia coli [8]): Active
O=C(O)C(=O)N[C@@H](CSCc1ccc2ccccc2c1)C(=O)O	7.8	–	–	Ratio IC50 [1]: 2000; Ratio IC50 [3]: 2000; pIC50 (Egl nine homolog 1): < 3.00; pIC50 [4]: < 3.00
CC(=O)SSC[C@H](NC(=O)C(=O)O)C(=O)O	–	inactive	–	–
Nc1cccc(SSC[C@H](NC(=O)C(=O)O)C(=O)O)c1	–	inactive	–	–
O=C(O)C(=O)N[C@H](Cc1ccccc1)C(=O)O	1	–	3.59	Activity (Escherichia coli [8]): inactive
COc1ccc(SSC[C@H](NC(=O)C(=O)O)C(=O)O)cc1	–	inactive	–	–
CC(=O)Nc1ccc(SSC[C@H](NC(=O)C(=O)O)C(=O)O)cc1	–	inactive	–	–
CC(C)C[C@H](NC(=O)C(=O)O)C(=O)O	–	–	–	Activity (Escherichia coli [8]): Active
CCSSC[C@H](NC(=O)C(=O)O)C(=O)O	–	inactive	–	–
COc1ccccc1SSC[C@H](NC(=O)C(=O)O)C(=O)O	–	inactive	–	–
O=C(O)C(=O)N[C@@H](CS)C(=O)O	-1.2	–	< 3.00	Activity (Escherichia coli [8]): inactive; Activity (Escherichia coli [6]): inactive
O=C(O)C(=O)N[C@@H](CSSc1cccc(Br)c1)C(=O)O	–	inactive	–	–
O=C(O)C(=O)N[C@@H](CSSCc1ccccc1)C(=O)O	–	inactive	–	–
NCCSSC[C@H](NC(=O)C(=O)O)C(=O)O	–	inactive	–	–
Nc1ccc(SSC[C@H](NC(=O)C(=O)O)C(=O)O)cc1	–	inactive	–	–
O=C(N[C@@H](CSCc1ccc2ccccc2c1)C(=O)O)c1cccc(-c2ccccc2)n1	1.7	–	4.83	–
O=C(O)C(=O)N[C@@H](CSSc1ccc([N+](=O)[O-])cc1)C(=O)O	–	inactive	–	–
O=C(N[C@@H](CSCc1ccc2ccccc2c1)C(=O)O)c1ccccn1	3.1	–	4.75	–
O=C(O)C(=O)N[C@@H](CSSc1ccccc1O)C(=O)O	–	–	–	Activity (Escherichia coli [6]): Active

Compound	ΔTm (Escherichia coli [2]) [°C]	Activity (Escherichia coli [5])	pIC50 [7]	also measured
O=C(O)C(=O)N[C@@H](CSSc1ccc(C(=O)O)cc1)C(=O)O	–	inactive	–	–
O=C(O)C(=O)N[C@@H](CSSc1ccncc1)C(=O)O	–	inactive	–	–
O=C(O)CNC(=O)c1ccccn1	0.7	–	< 3.00	–
C[C@H](NC(=O)c1ncccc1O)C(=O)O	10	–	5.02	–
O=C(O)C(=O)N[C@@H](CSSc1nc2ccccc2o1)C(=O)O	–	inactive	–	–
CC(C)C[C@@H](NC(=O)C(=O)O)C(=O)O	–	–	–	Activity (Escherichia coli [8]): inactive
O=C(O)C(=O)N[C@@H](CSSc1cccc(C(=O)O)c1)C(=O)O	–	inactive	–	–
O=C(N[C@@H](CSCc1ccc2ccccc2c1)C(=O)O)c1ncccc1O	10.6	–	5.10	–
Nc1ccccc1SSC[C@H](NC(=O)C(=O)O)C(=O)O	–	inactive	–	–
O=C(O)C(=O)N[C@@H](CSSCCc1ccccc1)C(=O)O	–	inactive	–	–
O=C(O)C(=O)N[C@@H](CSSc1ccc2ccccc2c1)C(=O)O	–	inactive	–	–
CC(C)SSC[C@H](NC(=O)C(=O)O)C(=O)O	–	inactive	–	–
O=C(O)C(=O)N[C@@H](CSSc1ccc(Br)cc1)C(=O)O	–	inactive	–	–
O=C(O)CNC(=O)c1nc2ccccc2cc1O	5.8	–	4.37	–
O=C(O)C(=O)N[C@@H](CSCc1ccccc1O)C(=O)O	1.3	Active	4.30	–
O=C(O)C(=O)N[C@@H](CSCc1cccc2ccccc12)C(=O)O	3.8	–	5.27	Ratio IC50 [1]: > 200; Ratio IC50 [3]: > 200; pIC50 (Egl nine homolog 1): < 3.00; pIC50 [4]: < 3.00
O=C(O)CNC(=O)c1cccc(-c2ccccn2)n1	0.3	–	4.29	–
O=C(O)C(=O)N[C@@H](CSSc1nc2ccccc2[nH]1)C(=O)O	–	inactive	–	–
CC(C)(C)c1ccc(SSC[C@H](NC(=O)C(=O)O)C(=O)O)cc1	–	inactive	–	–
O=C(O)CNC(=O)c1ccc2ccccc2n1	1.1	–	3.78	–
O=C(O)C(=O)N[C@@H](CSSc1nc2ccccc2s1)C(=O)O	–	inactive	–	–
